Measured values reported in ChEMBL document CHEMBL2429797, “2,5,6-trisubstituted imidazo[2,1-b][1,3,4]thiadiazoles: search for antihyperlipidemic agents” (Eur J Med Chem, 2013).
Activity calls are given as the source filed them. No cut-off for these calls is given here.

How the values were obtained:
Rattus norvegicus [1] = assay: Antihyperlipidemic activity in Triton-X-100-induced hyperlipidemia Wistar albino rat model assessed as reduction of triglyceride level in serum at 250 mg/kg, po qd for 7 days; format: functional
Method in brief: (§1)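 Male Wistar albino rats (200–250 g), fasted 18 h, then given a single i.p. injection of Triton-X-100 (100 mg/kg) in saline. Starting 72 h later, dosed orally once daily for 7 days with suspension in 5% CMC; six per group. Retro-orbital blood taken under ether; serum separated at 2500 × g, 15 min, 4 °C, and lipids assayed. Mean ± SEM, n = 6.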

Rattus norvegicus [2] = assay: Hepatotoxicity in Triton-X-100-induced hyperlipidemia Wistar albino rat model assessed as SGPT level in serum at 250 mg/kg, po qd for 7 days; format: toxicity, organism-based; design: dose 250 mg/kg, route oral; conditions: in vivo, 168 h
Method in brief: (§2)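 Serum from Triton-X-100 hyperlipidemic male Wistar rats, dosed orally daily for 7 days in 5% CMC. Blood taken retro-orbitally under ether. Assays: alanine transferase and aspartate transferase reported in IU, alkaline phosphatase in KA units. Normal ranges are given alongside.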

Rattus norvegicus [3] = assay: Antihyperlipidemic activity in Triton-X-100-induced hyperlipidemia Wistar albino rat model assessed as reduction of total cholesterol level in serum at 250 mg/kg, po qd for 7 days; format: functional; method in brief: as §1
Rattus norvegicus [4] = assay: Hepatotoxicity in Triton-X-100-induced hyperlipidemia Wistar albino rat model assessed as SGOT level in serum at 250 mg/kg, po qd for 7 days; format: toxicity, organism-based; design: dose 250 mg/kg, route oral; conditions: in vivo, 168 h; method in brief: as §2
Rattus norvegicus [5] = assay: Ratio of total cholesterol level in serum to HDL level in serum in Triton-X-100-induced hyperlipidemia Wistar albino rat model at 250 mg/kg, po qd for 7 days; format: functional
Method in brief: (§3)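 Triton-X-100 hyperlipidemic male Wistar rats, n = 6 per group, dosed orally for 7 days in 5% CMC. Serum lipids were measured and risk ratios calculated per NCEP (2002): total cholesterol:HDL (atherogenic index) and LDL:HDL.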

Rattus norvegicus [6] = assay: Antihyperlipidemic activity in Triton-X-100-induced hyperlipidemia Wistar albino rat model assessed as increase of HDL level in serum at 250 mg/kg, po qd for 7 days; format: functional; method in brief: as §1
Rattus norvegicus [7] = assay: Antihyperlipidemic activity in Triton-X-100-induced hyperlipidemia Wistar albino rat model assessed as reduction of VLDL level in serum at 250 mg/kg, po qd for 7 days; format: functional; method in brief: as §1
Rattus norvegicus [8] = assay: Antihyperlipidemic activity in Triton-X-100-induced hyperlipidemia Wistar albino rat model assessed as reduction of LDL level in serum at 250 mg/kg, po qd for 7 days; format: functional; method in brief: as §1
Rattus norvegicus [9] = assay: Protective activity against Triton-X-100-induced hepatotoxicity in Wistar albino rat assessed as mild cytoplasmic fatty infiltration and mild granular degeneration in liver at 250 mg/kg, po qd for 7 days; format: functional, organism-based; design: dose 250 mg/kg
Rattus norvegicus [10] = assay: Ratio of LDL level in serum to HDL level in serum in Triton-X-100-induced hyperlipidemia Wistar albino rat model at 250 mg/kg, po qd for 7 days; format: functional; method in brief: as §3
Rattus norvegicus [11] = assay: Hepatotoxicity in Triton-X-100-induced hyperlipidemia Wistar albino rat model assessed as alkaline phosphatase level in serum at 250 mg/kg, po qd for 7 days; format: toxicity, organism-based; design: dose 250 mg/kg, route oral; conditions: in vivo, 168 h; method in brief: as §2
Rattus norvegicus [12] = assay: Protective activity against Triton-X-100-induced hepatotoxicity in Wistar albino rat assessed as mild cytoplasmic fatty infiltration and mild to moderate granular degeneration in liver at 250 mg/kg, po qd for 7 days; format: functional, organism-based; design: dose 250 mg/kg

Row | Compound | Activity (Rattus norvegicus [1]) [mg/dL] | Activity (Rattus norvegicus [2]) [IU] | Activity (Rattus norvegicus [3]) [mg/dL] | Activity (Rattus norvegicus [4]) [IU] | Ratio (Rattus norvegicus [5]) | Activity (Rattus norvegicus [6]) [mg/dL] | Activity (Rattus norvegicus [7]) [mg/dL] | Activity (Rattus norvegicus [8]) [mg/dL] | Activity (Rattus norvegicus [9]) | Ratio (Rattus norvegicus [10]) | Activity (Rattus norvegicus [11]) [KA] | Activity (Rattus norvegicus [12])
1 | NS(=O)(=O)c1ccc(/N=C/c2c(-c3ccc(Cl)cc3)nc3sc(-c4ccc5c(c4)OCO5)nn23)cc1 | 79.54 | 28.6 | 101.56 | 51.7 | 3 | 33.78 | 14.73 | 52.23 | Active | 1.54 | 29.3 | –
2 | Cc1ccc(/N=C/c2c(-c3ccc(Cl)cc3)nc3sc(-c4ccc5c(c4)OCO5)nn23)cc1 | 85.67 | – | 113.28 | – | 3.89 | 29.12 | 18.35 | 68.84 | – | 2.36 | – | –
3 | COc1ccc(/N=C/c2c(-c3ccc(Cl)cc3)nc3sc(-c4ccc5c(c4)OCO5)nn23)cc1 | 83.56 | – | 107.83 | – | 3.44 | 31.34 | 16.86 | 59.85 | – | 1.9 | – | –
4 | Cc1cccc(/N=C/c2c(-c3ccc(Cl)cc3)nc3sc(-c4ccc5c(c4)OCO5)nn23)c1 | 86.23 | – | 113.72 | – | 4.04 | 28.12 | 19.93 | 62.83 | – | 2.23 | – | –
5 | CC(C)OC(=O)C(C)(C)Oc1ccc(C(=O)c2ccc(Cl)cc2)cc1 [FENOFIBRATE] | 71.23 | 26.43 | 102.24 | 49.45 | 2.9 | 35.21 | 13.67 | 51.68 | – | 1.46 | 28.33 | –
6 | Fc1ccc(/N=C/c2c(-c3ccc(Cl)cc3)nc3sc(-c4ccc5c(c4)OCO5)nn23)cc1Cl | 80.45 | 27.8 | 99.89 | 56.5 | 2.97 | 33.57 | 15.43 | 54.95 | Active | 1.63 | 27.3 | –
7 | COc1ccc(/N=C/c2c(-c3ccccc3)nc3sc(-c4ccc5c(c4)OCO5)nn23)cc1 | 84.98 | – | 113.98 | – | 3.95 | 28.83 | 18.46 | 64.73 | – | 2.24 | – | –
8 | O=[N+]([O-])c1ccc(/N=C/c2c(-c3ccc(Cl)cc3)nc3sc(-c4ccc5c(c4)OCO5)nn23)cc1 | 82.56 | 28.3 | 105.56 | 49.9 | 3.34 | 31.54 | 18.13 | 58.24 | – | 1.84 | 28.8 | –
9 | O=C(O)c1ccc(/N=C/c2c(-c3ccc(Cl)cc3)nc3sc(-c4ccc5c(c4)OCO5)nn23)cc1 | 76.89 | 26.8 | 96.12 | 48.3 | 2.76 | 34.78 | 15.85 | 49.94 | Active | 1.43 | 29.5 | –
10 | C(=N\c1ccccc1)/c1c(-c2ccccc2)nc2sc(-c3ccc4c(c3)OCO4)nn12 | 89.12 | – | 118.23 | – | 4.7 | 25.12 | 21.54 | 65.85 | – | 2.62 | – | –
11 | O=C(N/N=C/c1c(-c2ccc(Cl)cc2)nc2sc(-c3ccc4c(c3)OCO4)nn12)c1ccccc1 | 80.67 | – | 107.87 | – | 3.6 | 29.93 | 16.34 | 59.12 | – | 1.97 | – | –
12 | Clc1ccc(-c2nc3sc(-c4ccc5c(c4)OCO5)nn3c2/C=N/c2ccc(Br)cc2)cc1 | 83.43 | 29.3 | 103.54 | 58.8 | 3.15 | 32.85 | 16.85 | 53.82 | – | 1.63 | 26.6 | Active
13 | Cc1ccc(/N=C/c2c(-c3ccccc3)nc3sc(-c4ccc5c(c4)OCO5)nn23)cc1 | 88.43 | – | 114.36 | – | 4.89 | 23.34 | 22.83 | 66.32 | – | 2.84 | – | –
14 | Brc1ccc(/N=C/c2c(-c3ccccc3)nc3sc(-c4ccc5c(c4)OCO5)nn23)cc1 | 86.89 | – | 112.78 | – | 4.55 | 24.78 | 19.86 | 63.74 | – | 2.57 | – | –
